Experimental data from ChEMBL document CHEMBL4138319, “Discovery, Synthesis, Pharmacological Profiling, and Biological Characterization of Brintonamides A-E, Novel Dual Protease and GPCR Modulators from a Marine Cyanobacterium” (J Med Chem, 2018).
pEC50, pIC50: −log10 of the molar value. Activity calls are given as the source filed them. No cut-off for these calls is given here. Square brackets hold non-standard residues; d marks the D form. Peptide text beside a SMILES is read from it. * marks the point of attachment. X1 = CC[C@H](C)[C@@H](OC(=O)/C=C/c1ccccc1)C(=O)*; dNMeF = CN[C@H](Cc1ccccc1)C(=O)O; NMeL = CN[C@@H](CC(C)C)C(=O)O

Assays:
[1] = biological target: T1, Kallikrein-7 (Homo sapiens, UniProt P49862); assay: Mixed type inhibition of kallikrein 7 (unknown origin) using fluorescently labeled peptide substrate by fluorescence assay based Michaelis-Menten kinetic plot analysis
T1 sequence (P49862 30-253 limits assumed): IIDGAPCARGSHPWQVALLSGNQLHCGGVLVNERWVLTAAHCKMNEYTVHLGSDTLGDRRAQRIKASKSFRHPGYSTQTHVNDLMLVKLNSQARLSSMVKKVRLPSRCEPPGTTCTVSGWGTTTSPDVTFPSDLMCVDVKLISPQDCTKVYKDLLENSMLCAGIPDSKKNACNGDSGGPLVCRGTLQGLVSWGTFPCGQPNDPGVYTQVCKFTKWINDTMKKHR

[2] = system: MDA-MB-231; assay: Antiproliferative activity against human MDA-MB-231 cells after 48 hrs by MTT assay; assay type: functional, cell-based; conditions: Homo sapiens, MDA-MB-231, 48 h; read-out: IC50
Summary of the method: (§1)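 MDA-MB-231 cells are grown in DMEM with 10% FBS and seeded at 10,000 cells/well for 24 h. Cells are then exposed to graded compound concentrations or DMSO for 48 h. Viability is measured by MTT.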

[3] = biological target: T1, Kallikrein-7; assay: Inhibition of recombinant human kallikrein 7 assessed as decrease in cleavage of desmoglein-2 at 10 uM after 30 mins or 2 hrs by silver staining based SDS-PAGE analysis
[4] = biological target: T1, Kallikrein-7; assay: Inhibition of recombinant human kallikrein 7 assessed as decrease in cleavage of E-cadherin at 10 uM after 30 mins or 2 hrs by silver staining based SDS-PAGE analysis
[5] = system: MDA-MB-468; assay: Antimigratory activity against human MDA-MB-468 cells at 0.1 to 10 uM after 48 hrs; assay type: functional, cell-based
Summary of the method: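 Transwell migration through an 8 μm pore membrane. 5000 MDA-MB-468 cells in DMEM with 10% FBS are treated with graded compound concentrations or solvent on both sides for 48 h at 37 °C. Migrated cells are stained with crystal violet and counted. Run in triplicate.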

[6] = biological target: T2, C-C chemokine receptor type 10 (Homo sapiens) (UniProt P46092); assay: Antagonist activity at human CCR10 expressed in human U2OS cells assessed as inhibition of CCL27-induced beta-arrestin recruitment at 10 uM pre-incubated for 30 mins before CCL27 stimulation for 90 or 180 mins by chemiluminescence method; assay type: functional, cell-based; set-up: scale not given: the % may be the effect or the level left
T2 sequence (whole entry): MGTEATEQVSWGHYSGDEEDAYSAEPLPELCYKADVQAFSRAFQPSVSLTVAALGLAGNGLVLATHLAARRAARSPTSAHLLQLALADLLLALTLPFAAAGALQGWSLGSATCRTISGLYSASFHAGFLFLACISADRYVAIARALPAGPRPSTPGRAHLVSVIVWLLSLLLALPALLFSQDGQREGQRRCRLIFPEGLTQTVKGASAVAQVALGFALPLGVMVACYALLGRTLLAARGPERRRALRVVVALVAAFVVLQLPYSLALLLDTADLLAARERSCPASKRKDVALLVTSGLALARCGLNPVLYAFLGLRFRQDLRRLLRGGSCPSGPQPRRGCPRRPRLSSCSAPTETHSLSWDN

[7] = biological target: T3, Substance-K receptor (Homo sapiens) (UniProt P21452); assay: Antagonist activity at human TACR2 expressed in CHOK1 cells assessed as substance P-induced beta-arrestin recruitment at 10 uM pre-incubated for 30 mins before substance P stimulation for 90 or 180 mins by chemiluminescence method; assay type: functional, cell-based; set-up: scale not given: the % may be the effect or the level left
T3 sequence (whole entry): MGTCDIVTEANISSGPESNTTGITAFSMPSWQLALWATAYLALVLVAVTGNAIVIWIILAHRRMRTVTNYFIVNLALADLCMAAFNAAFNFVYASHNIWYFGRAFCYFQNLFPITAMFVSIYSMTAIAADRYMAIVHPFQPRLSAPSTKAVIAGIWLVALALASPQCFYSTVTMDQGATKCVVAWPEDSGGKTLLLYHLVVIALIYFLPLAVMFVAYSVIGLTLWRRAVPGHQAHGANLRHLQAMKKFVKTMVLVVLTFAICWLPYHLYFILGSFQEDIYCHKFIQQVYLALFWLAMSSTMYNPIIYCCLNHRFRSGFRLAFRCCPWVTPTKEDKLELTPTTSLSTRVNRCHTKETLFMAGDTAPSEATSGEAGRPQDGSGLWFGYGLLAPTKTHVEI

[8] = biological target: T4, Somatostatin receptor type 3 (Homo sapiens, UniProt P32745); assay: Antagonist activity at human SSTR3 expressed in HEK293 cells assessed as [Tyr1]-somatostatin 14-induced beta-arrestin recruitment at 10 uM pre-incubated for 30 mins before [Tyr1]-somatostatin 14 stimulation for 90 or 180 mins by chemiluminescence method; assay type: functional, cell-based; set-up: scale not given: the % may be the effect or the level left
T4 sequence (P32745 whole entry): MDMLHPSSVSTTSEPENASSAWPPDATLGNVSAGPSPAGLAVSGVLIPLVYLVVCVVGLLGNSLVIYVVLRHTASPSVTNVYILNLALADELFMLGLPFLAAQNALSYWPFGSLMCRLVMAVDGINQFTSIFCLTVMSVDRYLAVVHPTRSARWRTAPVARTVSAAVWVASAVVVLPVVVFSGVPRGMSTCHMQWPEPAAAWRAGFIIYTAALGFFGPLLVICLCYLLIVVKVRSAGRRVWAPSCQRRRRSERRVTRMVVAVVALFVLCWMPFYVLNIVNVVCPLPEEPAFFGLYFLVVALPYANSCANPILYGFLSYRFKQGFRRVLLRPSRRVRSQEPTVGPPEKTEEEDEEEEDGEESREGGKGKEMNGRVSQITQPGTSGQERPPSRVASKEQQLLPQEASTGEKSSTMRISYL

[9] = biological target: T5, Atypical chemokine receptor 3 (Homo sapiens, UniProt P25106); assay: Agonist activity at human CXCR7 expressed in CHOK1 cells assessed as induction of beta-arrestin recruitment by chemiluminescence method; assay type: functional, cell-based
T5 sequence (P25106 whole entry, the tested form may be a part): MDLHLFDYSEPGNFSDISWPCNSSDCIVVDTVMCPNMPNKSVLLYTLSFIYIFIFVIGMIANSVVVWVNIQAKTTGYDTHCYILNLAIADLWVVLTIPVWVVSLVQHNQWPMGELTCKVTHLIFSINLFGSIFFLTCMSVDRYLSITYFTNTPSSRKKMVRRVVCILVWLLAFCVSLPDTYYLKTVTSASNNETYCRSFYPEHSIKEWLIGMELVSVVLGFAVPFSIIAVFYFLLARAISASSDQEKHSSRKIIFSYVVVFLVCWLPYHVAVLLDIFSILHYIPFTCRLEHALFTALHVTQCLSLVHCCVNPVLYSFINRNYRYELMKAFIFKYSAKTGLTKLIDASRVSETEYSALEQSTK
Summary of the method: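 PathHunter β-arrestin enzyme-fragment complementation assay in cells stably co-expressing ProLink-tagged GPCR and enzyme-acceptor-tagged β-arrestin. Sample is added to cells and incubated 90 or 180 min at 37 °C or room temperature, with 1% final vehicle. Detection reagent is added for 1 h at room temperature and chemiluminescence is read. % activity is taken relative to vehicle and maximal control ligand. Dose-response: 10 points, 3-fold dilutions from 20 μM, in duplicate.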

[10] = biological target: T6, C-C chemokine receptor type 10 (Homo sapiens, UniProt P46092); assay: Antagonist activity at human CCR10 expressed in human U2OS cells assessed as inhibition of CCL27-induced beta-arrestin recruitment pre-incubated for 30 mins before CCL27 stimulation for 90 or 180 mins by chemiluminescence method; assay type: functional, cell-based
T6 sequence (P46092 whole entry): T2 sequence (whole entry)
Summary of the method: (§2)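 PathHunter β-arrestin complementation assay, antagonist mode. Cells co-express ProLink-tagged GPCR and enzyme-acceptor-tagged β-arrestin and are pre-incubated with sample for 30 min at 37 °C or room temperature. Dose-response: 10 points, 3-fold dilutions from 20 μM, in duplicate.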

[11] = biological target: T4, Somatostatin receptor type 3; assay: Antagonist activity at human SSTR3 expressed in HEK293 cells assessed as [Tyr1]-somatostatin 14-induced beta-arrestin recruitment pre-incubated for 30 mins before [Tyr1]-somatostatin 14 stimulation for 90 or 180 mins by chemiluminescence method; assay type: functional, cell-based; summary of the method: as §2
[12] = biological target: T5, Atypical chemokine receptor 3; assay: Agonist activity at human CXCR7 expressed in CHOK1 cells assessed as induction of beta-arrestin recruitment at 20 uM by chemiluminescence method; assay type: functional, cell-based
[13] = biological target: T2, C-C chemokine receptor type 10 (Homo sapiens); assay: Antagonist activity at CCR10 in human MDA-MB-231 cells assessed as inhibition of CCL27-induced proliferation preincubated for 2 hrs followed by CCL27 addition measured after 48 hrs by MTT assay; assay type: functional, cell-based
Summary of the method: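 MDA-MB-231 cells are seeded at 10,000/well in serum-free DMEM for 24 h, then pretreated with compound for 2 h. CCL27 is added at 1 μg/mL final for 48 h. Viability is measured by MTT and compared with solvent control, mean ± SD, n = 3.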

[14] = system: MDA-MB-231; assay: Antiproliferative activity against siCCR10 knockdown human MDA-MB-231 cells after 48 hrs by MTT assay; assay type: functional
Summary of the method: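 MDA-MB-231 cells are incubated with 50 nM CCR10 siRNA, which gives 60% knockdown confirmed by RT-qPCR. Proliferation is compared with negative-control siRNA, mean ± SD, n = 3.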

[15] = system: MDA-MB-231; assay: Antimigratory activity against human MDA-MB-231 cells at 10 uM after 48 hrs by transwell migration assay relative to control; assay type: functional
[16] = biological target: T1, Kallikrein-7; assay: Inhibition of kallikrein 7 (unknown origin) using fluorescently labeled peptide substrate by fluorescence assay
Summary of the method: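 KLK7 follow-up: 10-dose titrations, 3-fold serial dilution from 100 μM, in duplicate, with gabexate mesylate as positive control. Fluorescence from the labeled peptide substrate is monitored over time, and the initial linear slope (signal/min) is used to derive IC50.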

[17] = system: MDA-MB-231; assay: Toxicity in human MDA-MB-231 cells assessed as inhibition of proliferation after 48 hrs by MTT assay; assay type: cell-based; conditions: mda-mb-231, 48 h; summary of the method: as §1

CC[C@H](C)[C@@H](OC(=O)/C=C/c1ccccc1)C(=O)N1CCC[C@H]1C(=O)NCC(=O)N(C)[C@@H](CC(C)C)C(=O)N[C@@H](C)C(=O)N(C)[C@H](Cc1ccccc1)C(=O)N1CCC[C@H]1C(=O)OC (X1-PG[NMeL]A[dNMeF]P-OMe)
inhibition [1]: Active | pIC50 [2]: 4.78 | inhibition [3]: Active | inhibition [4]: Active | Activity [5]: Active | Activity [6]: 98% | Activity [7]: 97% | Activity [8]: 77% | pEC50 [9]: 5.40 | pIC50 [10]: 6.36 | pIC50 [11]: 5.51 | Activity [12]: 91% | inhibition [13]: Dose-dependent effect | Activity [14]: 10% | Activity [15]: 60% | inhibition [16]: Active | Activity [17]: Non-Toxic
